Experimental data published in ChEMBL document CHEMBL4020842, “Discovery of N1-(4-((7-Cyclopentyl-6-(dimethylcarbamoyl)-7 H-pyrrolo[2,3- d]pyrimidin-2-yl)amino)phenyl)- N8-hydroxyoctanediamide as a Novel Inhibitor Targeting Cyclin-dependent Kinase 4/9 (CDK4/9) and Histone Deacetlyase1 (HDAC1) against Malignant Cancer” (J Med Chem, 2018).
Calls of active or inactive are those of the source. The calls are words filed in the database; no cut-off is given here.

Key:
NCI-H460 [1] = assay: Induction of apoptosis in human NCI-H460 cells assessed as necrotic cells at 5 uM after 48 hrs by annexin V-FITC/propidium iodide staining based flow cytometry (reference value: 1.34%); format: functional
NCI-H460 [2] = assay: Induction of apoptosis in human NCI-H460 cells assessed as early apoptotic cells at 5 uM after 48 hrs by annexin V-FITC/propidium iodide staining based flow cytometry (reference value: 0.11%); format: functional
NCI-H460 [3] = assay: Induction of apoptosis in human NCI-H460 cells assessed as late apoptotic cells at 1 uM after 48 hrs by annexin V-FITC/propidium iodide staining based flow cytometry (reference value: 1.29%); format: functional
NCI-H460 [4] = assay: Induction of apoptosis in human NCI-H460 cells assessed as late apoptotic cells at 10 uM after 48 hrs by annexin V-FITC/propidium iodide staining based flow cytometry (reference value: 1.29%); format: functional
T47D [5] = assay: Induction of apoptosis in human T47D cells assessed as necrotic cells at 5 uM after 48 hrs by annexin V-FITC/propidium iodide staining based flow cytometry (reference value: 0.8%); format: functional
T47D [6] = assay: Induction of apoptosis in human T47D cells assessed as live cells at 5 uM after 48 hrs by annexin V-FITC/propidium iodide staining based flow cytometry (reference value: 85.3%); format: functional
T47D [7] = assay: Cell cycle arrest in human T47D cells assessed as decrease in S-phase at 625 nM after 24 hrs by propidium iodide staining based flow cytometry; format: functional
In short: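 Cells were exposed for 24 h to a range of concentrations (625 nM, 2.5 and 10 µM), with DMSO vehicle as control. They were then stained with propidium iodide and analysed by flow cytometry to obtain the percentages of cells in G0/G1, S and G2 phases.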

[8] = molecular target: CDK6/cyclin D3 (Homo sapiens) (UniProt P30281+Q00534); assay: Inhibition of recombinant human full length N-terminal 6His-tagged CDK6/N-terminal GST-tagged Cyclin-D3 co-expressed in sf21 cells at 1 uM using histone H1 substrate in presence of [gamma33P]ATP after 10 mins by scintillation counting method relative to control
[9] = molecular target: Cyclin-dependent kinase 1/cyclin B1 (Homo sapiens) (UniProt P06493+P14635); assay: Inhibition of recombinant human full length C-terminal 6His-tagged CDK1/N-terminal GST-tagged Cyclin-B co-expressed in baculovirus infected sf21 cells at 1 uM using histone H1 substrate in presence of [gamma33P]ATP after 10 mins by scintillation counting method relative to control
Aurora-C/INCENP = Aurora-C/INCENP (Homo sapiens, UniProt Q9NQS7+Q9UQB9); assay: Inhibition of recombinant human N-terminal His6-tagged Aurora-C (35-end residues)/N-terminal GST-tagged INCENP (821-end residues) expressed in baculovirus infected sf21 cells using AKRRRLSSLRA substrate in presence of [gamma33P]ATP after 10 mins by scintillation counting method
Hep 3B2 [10] = assay: Cytotoxicity against human Hep3B cells assessed as reduction in cell viability after 72 hrs by CCK8 assay
HepG2 [11] = assay: Induction of apoptosis in human HepG2 cells assessed as early apoptotic cells at 10 uM after 48 hrs by annexin V-FITC/propidium iodide staining based flow cytometry (reference value: 0.3%); format: functional
HepG2 [12] = assay: Induction of apoptosis in human HepG2 cells assessed as late apoptotic cells at 1 uM after 48 hrs by annexin V-FITC/propidium iodide staining based flow cytometry (reference value: 0.64%); format: functional
HepG2 [13] = assay: Induction of apoptosis in human HepG2 cells assessed as necrotic cells at 5 uM after 48 hrs by annexin V-FITC/propidium iodide staining based flow cytometry (reference value: 2.32%); format: functional
Hep 3B2 [14] = assay: Induction of apoptosis in human Hep3B cells assessed as early apoptotic cells at 10 uM after 48 hrs by annexin V-FITC/propidium iodide staining based flow cytometry (reference value: 1.91%); format: functional
Hep 3B2 [15] = assay: Induction of apoptosis in human Hep3B cells assessed as live cells at 1 uM after 48 hrs by annexin V-FITC/propidium iodide staining based flow cytometry (reference value: 97.9%); format: functional
Hep 3B2 [16] = assay: Induction of apoptosis in human Hep3B cells assessed as live cells at 5 uM after 48 hrs by annexin V-FITC/propidium iodide staining based flow cytometry (reference value: 97.9%); format: functional
Hep 3B2 [17] = assay: Induction of apoptosis in human Hep3B cells after 48 hrs by annexin V-FITC/propidium iodide staining based flow cytometry; format: functional, cell-based
NCI-H460 [18] = assay: Downregulation of CDK4 protein expression in human NCI-H460 cells after 48 hrs by Western blot method; format: functional, cell-based
In short: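 Treated cells were lysed and CDK4 and cyclin D1 protein levels were assessed by Western blot.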

A549 [19] = assay: Downregulation of CDK4 protein expression in human A549 cells after 48 hrs by Western blot method; format: functional, cell-based
Hep 3B2 [20] = assay: Downregulation of CDK4 protein expression in human Hep3B cells after 48 hrs by Western blot method; format: functional, cell-based
HepG2 [21] = assay: Induction of apoptosis in human HepG2 cells assessed as reduction in Bcl2 protein expression after 48 hrs by Western blot method; format: functional, cell-based
In short: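 Cells were treated with or without test agent, alongside a control, for 48h. They were then lysed and analysed by Western blot for Bcl-2 protein and cleaved caspase 3.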

Hep 3B2 [22] = assay: Induction of apoptosis in human Hep3B cells assessed as reduction in Bcl2 protein expression after 48 hrs by Western blot method; format: functional, cell-based
In short: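 Cells were treated with or without compound and control for 48 h, then lysed. Bcl-2 and cleaved caspase 3 were assessed by Western blot.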

A549 [23] = assay: Inhibition of CDK4 protein expression in human A549 cells at 0.1 to 1 uM after 24 hrs by immunofluorescence assay; format: functional, cell-based
In short: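 Cells treated 24 h with test compound or vehicle. For the CDK4 read-out the compound was used at 100 nM, and for acetyl-histone H3 at 1 µM. CDK4 and acetyl-histone H3 were then detected by immunofluorescence staining and compared with vehicle-treated cells.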

[24] = Cmax in Sprague-Dawley rat at 20 mg/kg, iv administered as single dose by HPLC analysis; format: ADME, organism-based; set-up: dose 20 mg/kg, route intravenous; conditions: in vivo
[25] = Apparent volume of distribution at steady state in Sprague-Dawley rat at 20 mg/kg, iv administered as single dose by HPLC analysis; format: ADME, organism-based; conditions: in vivo, read-out: Vdss(app)
[26] = Half life in Sprague-Dawley rat at 20 mg/kg, iv administered as single dose by HPLC analysis; format: ADME, organism-based; conditions: in vivo
[27] = Tmax in Sprague-Dawley rat at 20 mg/kg, ip administered as single dose by HPLC analysis; format: ADME, organism-based; conditions: in vivo
[28] = Clearance in Sprague-Dawley rat at 20 mg/kg, po administered as single dose by HPLC analysis; format: ADME, organism-based; conditions: in vivo
4T1 = assay: Antitumor activity against mouse Fluc-labeled 4T1 cells implanted in Balb/c mouse assessed as tumor growth inhibition at 130 mg/kg, ip administered daily for 18 days measured after 8 to 25 days by bioluminescence assay relative to control; format: functional; conditions: 4T1, ip, read-out: TGI
Mus musculus = assay: Downregulation of Bcl2 level in tumor of Balb/c mouse implanted with mouse Fluc-labeled 4T1 cells at 90 to 130 mg/kg, […] daily for 18 days by immunohistochemical analysis; format: functional, organism-based

Chain of Aurora-C/INCENP (Q9UQB9 whole entry): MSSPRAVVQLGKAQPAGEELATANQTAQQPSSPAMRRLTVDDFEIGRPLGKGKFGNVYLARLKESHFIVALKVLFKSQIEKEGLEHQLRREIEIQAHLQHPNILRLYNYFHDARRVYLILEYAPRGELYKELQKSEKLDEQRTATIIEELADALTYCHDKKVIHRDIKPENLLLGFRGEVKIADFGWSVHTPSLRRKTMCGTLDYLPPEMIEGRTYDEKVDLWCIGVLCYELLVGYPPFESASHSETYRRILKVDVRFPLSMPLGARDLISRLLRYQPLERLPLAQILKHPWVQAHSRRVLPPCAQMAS
Chain of Aurora-C/INCENP (Q9NQS7 whole entry): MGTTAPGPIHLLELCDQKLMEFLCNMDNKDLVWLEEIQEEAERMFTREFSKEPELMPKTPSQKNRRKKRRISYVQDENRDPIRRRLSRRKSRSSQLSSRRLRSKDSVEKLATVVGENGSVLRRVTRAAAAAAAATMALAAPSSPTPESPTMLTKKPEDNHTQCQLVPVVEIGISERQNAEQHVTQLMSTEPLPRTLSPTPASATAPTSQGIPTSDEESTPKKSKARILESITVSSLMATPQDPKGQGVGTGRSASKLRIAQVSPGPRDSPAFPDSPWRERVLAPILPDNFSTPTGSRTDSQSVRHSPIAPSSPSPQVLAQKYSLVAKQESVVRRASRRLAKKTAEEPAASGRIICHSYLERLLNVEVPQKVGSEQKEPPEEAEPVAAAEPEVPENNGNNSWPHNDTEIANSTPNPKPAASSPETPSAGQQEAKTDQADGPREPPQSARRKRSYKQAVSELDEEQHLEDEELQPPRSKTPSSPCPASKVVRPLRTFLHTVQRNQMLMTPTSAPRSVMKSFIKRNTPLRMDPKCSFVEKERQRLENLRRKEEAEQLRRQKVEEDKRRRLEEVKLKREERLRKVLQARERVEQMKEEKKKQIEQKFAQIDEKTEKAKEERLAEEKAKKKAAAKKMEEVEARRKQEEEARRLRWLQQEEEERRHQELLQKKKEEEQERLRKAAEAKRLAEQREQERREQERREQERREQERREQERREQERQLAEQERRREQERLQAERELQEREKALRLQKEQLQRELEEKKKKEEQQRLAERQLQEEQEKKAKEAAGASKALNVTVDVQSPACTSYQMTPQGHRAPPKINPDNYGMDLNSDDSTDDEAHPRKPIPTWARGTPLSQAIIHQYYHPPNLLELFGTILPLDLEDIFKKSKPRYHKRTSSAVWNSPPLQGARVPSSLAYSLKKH
Chain of Cyclin-dependent kinase 1/cyclin B1 (Homo sapiens) (P06493 whole entry, looked up): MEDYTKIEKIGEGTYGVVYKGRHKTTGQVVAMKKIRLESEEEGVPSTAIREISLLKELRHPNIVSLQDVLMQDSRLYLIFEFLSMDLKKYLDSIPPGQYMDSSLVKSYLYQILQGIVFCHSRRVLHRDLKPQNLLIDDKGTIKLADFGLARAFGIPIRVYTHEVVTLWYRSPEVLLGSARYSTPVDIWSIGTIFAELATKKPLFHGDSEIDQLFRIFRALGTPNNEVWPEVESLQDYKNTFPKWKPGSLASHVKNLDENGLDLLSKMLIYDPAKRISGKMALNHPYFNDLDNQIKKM
Chain of Cyclin-dependent kinase 1/cyclin B1 (Homo sapiens) (P14635 whole entry, looked up): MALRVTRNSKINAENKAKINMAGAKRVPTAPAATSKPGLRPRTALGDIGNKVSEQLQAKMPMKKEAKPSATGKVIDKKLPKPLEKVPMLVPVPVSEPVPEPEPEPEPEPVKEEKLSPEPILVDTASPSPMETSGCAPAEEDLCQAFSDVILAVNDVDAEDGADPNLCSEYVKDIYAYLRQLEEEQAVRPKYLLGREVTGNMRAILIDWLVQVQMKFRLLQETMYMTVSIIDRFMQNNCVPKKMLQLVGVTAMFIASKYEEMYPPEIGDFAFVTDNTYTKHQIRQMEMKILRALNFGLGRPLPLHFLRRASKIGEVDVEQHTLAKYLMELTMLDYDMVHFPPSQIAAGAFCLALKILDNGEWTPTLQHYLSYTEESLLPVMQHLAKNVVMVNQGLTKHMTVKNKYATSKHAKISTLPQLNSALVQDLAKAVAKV

inhibition [8]: 70%
inhibition [9]: 55%
IC50 (Aurora-C/INCENP): 22 nM
Cmax [24]: 3850 ng/mL
Vd [25]: 49 L/kg
half-life [26]: 10.8 h
Tmax [27]: 0.262 h
CL/F [28]: 344 mL/min/kg
SMILES: CN(C)C(=O)c1cc2cnc(Nc3ccc(NC(=O)CCCCCCC(=O)NO)cc3)nc2n1C1CCCC1
Activity (NCI-H460 [1]): 3.88%
Activity (NCI-H460 [2]): 1.82%
Activity (NCI-H460 [3]): 1.48%
Activity (NCI-H460 [4]): 10.9%
Activity (T47D [5]): 0.82%
Activity (T47D [6]): 76.5%
Activity (T47D [7]): Active
IC50 (Hep 3B2 [10]): 1240 nM
Activity (HepG2 [11]): 9.32%
Activity (HepG2 [12]): 6.07%
Activity (HepG2 [13]): 6.13%
Activity (Hep 3B2 [14]): 8.15%
Activity (Hep 3B2 [15]): 85.8%
Activity (Hep 3B2 [16]): 81%
Activity (Hep 3B2 [17]): Dose-dependent effect
Activity (NCI-H460 [18]): Dose-dependent effect
Activity (A549 [19]): Dose-dependent effect
Activity (Hep 3B2 [20]): Dose-dependent effect
Activity (HepG2 [21]): Active
Activity (Hep 3B2 [22]): Active
inhibition (A549 [23]): Active
inhibition in vivo at 130 mg/kg (4T1): 84.8%
Activity (Mus musculus): Active
